# Reference: ChEMBL document CHEMBL3098082, “Design, synthesis, molecular docking and 3D-QSAR studies of potent inhibitors of enoyl-acyl carrier protein reductase as potential antimycobacterial agents” (Eur J Med Chem, 2014)
# Assays:
# [1] = tested on: Mycobacterium tuberculosis; assay: Antimycobacterial activity against Mycobacterium tuberculosis H37Rv after 5 days by microplate alamar blue assay; assay type: functional; details: for MIC: Mycobacterium tuberculosis, H37Rv, 120 h
# In short: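 M. tuberculosis H37Rv in Middlebrook 7H9 broth; compounds serially diluted on plate at 0.2–100 […] (so in the source); isoniazid reference. Incubated 37 C, 5 days, then 1:1 alamar blue/10% Tween 80 added, further 24 h. Blue = no growth, pink = growth; MIC = lowest concentration preventing blue-to-pink change.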
# Vero = assay: Cytotoxicity against african green monkey Vero cells by MTT assay; assay type: cell-based; details: Chlorocebus sabaeus
# A549 = assay: Cytotoxicity against human A549 cells by MTT assay; assay type: cell-based
smiles,measurement,setting,value
C/C(=N\NC(N)=S)c1ccc(-n2cccc2)cc1,-logMIC,[1],4.301
same,MIC,[1],50 µg/mL
C/C(=N\NC(N)=O)c1ccc(-n2cccc2)cc1,-logMIC,[1],4
same,MIC,[1],100 µg/mL
C/C(=N\NC(=O)c1ccncc1)c1ccc(-n2c(C)ccc2C)cc1,-logMIC,[1],4
same,MIC,[1],100 µg/mL
C/C(=N\NC(=O)c1cccnc1)c1ccc(-n2c(C)ccc2C)cc1,-logMIC,[1],4
same,MIC,[1],100 µg/mL
C/C(=N\NC(=O)c1ccc(-n2cccc2)cc1)c1ccc(-n2c(C)ccc2C)cc1,-logMIC,[1],4.301
same,MIC,[1],50 µg/mL
C/C(=N\NC(=O)c1ccc(-n2c(C)ccc2C)cc1)c1ccc(-n2c(C)ccc2C)cc1,-logMIC,[1],4.602
same,MIC,[1],25 µg/mL
C/C(=N\NC(=O)c1ccccc1)c1ccc(-n2c(C)ccc2C)cc1,-logMIC,[1],4.602
same,MIC,[1],25 µg/mL
C/C(=N\NC(=O)c1ccc(C)cc1)c1ccc(-n2c(C)ccc2C)cc1,-logMIC,[1],4.602
same,MIC,[1],25 µg/mL
C/C(=N\NC(=O)c1ccc(Cl)cc1)c1ccc(-n2c(C)ccc2C)cc1,-logMIC,[1],4.602
same,MIC,[1],25 µg/mL
C/C(=N\NC(=O)c1ccc(Br)cc1)c1ccc(-n2c(C)ccc2C)cc1,-logMIC,[1],4.602
same,MIC,[1],25 µg/mL
C/C(=N\NC(=O)c1ccccc1Cl)c1ccc(-n2c(C)ccc2C)cc1,-logMIC,[1],4.903
same,MIC,[1],12.5 µg/mL
C/C(=N\NC(=O)c1ccc(O)cc1)c1ccc(-n2c(C)ccc2C)cc1,-logMIC,[1],4.602
same,MIC,[1],25 µg/mL
C/C(=N\NC(=O)COc1ccccc1)c1ccc(-n2c(C)ccc2C)cc1,-logMIC,[1],6.097
same,MIC,[1],0.8 µg/mL
C/C(=N\NC(=O)COc1ccc(C)cc1)c1ccc(-n2c(C)ccc2C)cc1,-logMIC,[1],5.505
same,MIC,[1],3.12 µg/mL
C/C(=N\NC(=O)COc1ccc(Cl)cc1)c1ccc(-n2c(C)ccc2C)cc1,-logMIC,[1],5.505
same,MIC,[1],3.12 µg/mL
C/C(=N\NC(=O)COc1ccc(Br)cc1)c1ccc(-n2c(C)ccc2C)cc1,-logMIC,[1],5.204
same,MIC,[1],6.25 µg/mL
C/C(=N\NC(=O)COc1ccccc1Cl)c1ccc(-n2c(C)ccc2C)cc1,-logMIC,[1],4.301
same,MIC,[1],50 µg/mL
C/C(=N\NC(=O)COc1ccc(O)cc1)c1ccc(-n2c(C)ccc2C)cc1,-logMIC,[1],4.602
same,MIC,[1],25 µg/mL
C/C(=N\NC(=O)COc1c(Cl)cc(Cl)cc1Cl)c1ccc(-n2c(C)ccc2C)cc1,-logMIC,[1],4.903
same,MIC,[1],12.5 µg/mL
C/C(=N\NC(=O)COc1cccc2ccccc12)c1ccc(-n2c(C)ccc2C)cc1,IC50,Vero,277 µM
same,IC50,A549,269 µM
same,-logMIC,[1],6.699
same,MIC,[1],0.2 µg/mL
C/C(=N\NC(=O)COc1ccc2ccccc2c1)c1ccc(-n2c(C)ccc2C)cc1,IC50,Vero,255 µM
same,IC50,A549,260 µM
same,-logMIC,[1],6.699
same,MIC,[1],0.2 µg/mL
C/C(=N\NS(=O)(=O)c1ccc(C)cc1)c1ccc(-n2c(C)ccc2C)cc1,IC50,Vero,279 µM
same,IC50,A549,277 µM
same,-logMIC,[1],6.398
same,MIC,[1],0.4 µg/mL
CC(=O)Nc1ccc(S(=O)(=O)N/N=C(\C)c2ccc(-n3c(C)ccc3C)cc2)cc1,-logMIC,[1],6.097
same,MIC,[1],0.8 µg/mL
C/C(=N\NS(=O)(=O)c1ccc(N)cc1)c1ccc(-n2c(C)ccc2C)cc1,-logMIC,[1],4.903
same,MIC,[1],12.5 µg/mL
C/C(=N\Nc1ccccc1)c1ccc(-n2c(C)ccc2C)cc1,-logMIC,[1],4.602
same,MIC,[1],25 µg/mL
C/C(=N\Nc1ccc([N+](=O)[O-])cc1[N+](=O)[O-])c1ccc(-n2c(C)ccc2C)cc1,-logMIC,[1],4.903
same,MIC,[1],12.5 µg/mL
C/C(=N\NC(N)=S)c1ccc(-n2c(C)ccc2C)cc1,-logMIC,[1],4.301
same,MIC,[1],50 µg/mL
C/C(=N\NC(N)=O)c1ccc(-n2c(C)ccc2C)cc1,-logMIC,[1],4.301
same,MIC,[1],50 µg/mL
C/C(=N\NC(=O)c1ccncc1)c1ccc(-n2cccc2)cc1,-logMIC,[1],4.301
same,MIC,[1],50 µg/mL
C/C(=N\NC(=O)c1cccnc1)c1ccc(-n2cccc2)cc1,-logMIC,[1],4.301
same,MIC,[1],50 µg/mL
C/C(=N\NC(=O)c1ccc(-n2cccc2)cc1)c1ccc(-n2cccc2)cc1,-logMIC,[1],4.903
same,MIC,[1],12.5 µg/mL
C/C(=N\NC(=O)c1ccc(-n2c(C)ccc2C)cc1)c1ccc(-n2cccc2)cc1,-logMIC,[1],4.602
same,MIC,[1],25 µg/mL
C/C(=N\NC(=O)c1ccccc1)c1ccc(-n2cccc2)cc1,-logMIC,[1],4.301
same,MIC,[1],50 µg/mL
C/C(=N\NC(=O)c1ccc(C)cc1)c1ccc(-n2cccc2)cc1,-logMIC,[1],4.301
same,MIC,[1],50 µg/mL
C/C(=N\NC(=O)c1ccc(Cl)cc1)c1ccc(-n2cccc2)cc1,-logMIC,[1],4.301
same,MIC,[1],50 µg/mL
C/C(=N\NC(=O)c1ccc(Br)cc1)c1ccc(-n2cccc2)cc1,-logMIC,[1],4.301
same,MIC,[1],50 µg/mL
C/C(=N\NC(=O)c1ccccc1Cl)c1ccc(-n2cccc2)cc1,-logMIC,[1],4.602
same,MIC,[1],25 µg/mL
C/C(=N\NC(=O)c1ccc(O)cc1)c1ccc(-n2cccc2)cc1,-logMIC,[1],4.903
same,MIC,[1],12.5 µg/mL
C/C(=N\NC(=O)COc1ccccc1)c1ccc(-n2cccc2)cc1,-logMIC,[1],4.903
same,MIC,[1],12.5 µg/mL
C/C(=N\NC(=O)COc1ccc(C)cc1)c1ccc(-n2cccc2)cc1,-logMIC,[1],4.903
same,MIC,[1],12.5 µg/mL
C/C(=N\NC(=O)COc1ccc(Cl)cc1)c1ccc(-n2cccc2)cc1,-logMIC,[1],4.903
same,MIC,[1],12.5 µg/mL
C/C(=N\NC(=O)COc1ccc(Br)cc1)c1ccc(-n2cccc2)cc1,-logMIC,[1],4.301
same,MIC,[1],50 µg/mL
C/C(=N\NC(=O)COc1ccccc1Cl)c1ccc(-n2cccc2)cc1,-logMIC,[1],4.602
same,MIC,[1],25 µg/mL
C/C(=N\NC(=O)COc1ccc(O)cc1)c1ccc(-n2cccc2)cc1,-logMIC,[1],4.602
same,MIC,[1],25 µg/mL
C/C(=N\NC(=O)COc1c(Cl)cc(Cl)cc1Cl)c1ccc(-n2cccc2)cc1,-logMIC,[1],4.301
same,MIC,[1],50 µg/mL
C/C(=N\NC(=O)COc1cccc2ccccc12)c1ccc(-n2cccc2)cc1,IC50,Vero,240 µM
same,IC50,A549,243 µM
same,-logMIC,[1],6.398
same,MIC,[1],0.4 µg/mL
C/C(=N\NC(=O)COc1ccc2ccccc2c1)c1ccc(-n2cccc2)cc1,IC50,Vero,249 µM
same,IC50,A549,247 µM
same,-logMIC,[1],6.699
same,MIC,[1],0.2 µg/mL
C/C(=N\NS(=O)(=O)c1ccc(C)cc1)c1ccc(-n2cccc2)cc1,-logMIC,[1],6.097
same,MIC,[1],0.8 µg/mL
CC(=O)Nc1ccc(S(=O)(=O)N/N=C(\C)c2ccc(-n3cccc3)cc2)cc1,IC50,Vero,263 µM
same,IC50,A549,257 µM
same,-logMIC,[1],6.699
same,MIC,[1],0.2 µg/mL
C/C(=N\NS(=O)(=O)c1ccc(N)cc1)c1ccc(-n2cccc2)cc1,-logMIC,[1],5.204
same,MIC,[1],6.25 µg/mL
C/C(=N\Nc1ccccc1)c1ccc(-n2cccc2)cc1,-logMIC,[1],4.903
same,MIC,[1],12.5 µg/mL
C/C(=N\Nc1ccc([N+](=O)[O-])cc1[N+](=O)[O-])c1ccc(-n2cccc2)cc1,-logMIC,[1],4.903
same,MIC,[1],12.5 µg/mL
NNC(=O)c1ccncc1 [ISONIAZID],IC50,Vero,> 450 µM
same,IC50,A549,> 450 µM
same,MIC,[1],0.25 µg/mL
Oc1cc(Cl)ccc1Oc1ccc(Cl)cc1Cl [TRICLOSAN],MIC,[1],10 µg/mL
